How the values were obtained:
[1] = target: T1, DNA polymerase alpha catalytic subunit (Homo sapiens, UniProt P09884); assay: Inhibition of human DNA polymerase alpha assessed as incorporation of [alpha-32P]dCTP up to 1mM preincubated for 30 mins by whatman DE81 paper binding assay
T1 sequence (P09884 whole entry): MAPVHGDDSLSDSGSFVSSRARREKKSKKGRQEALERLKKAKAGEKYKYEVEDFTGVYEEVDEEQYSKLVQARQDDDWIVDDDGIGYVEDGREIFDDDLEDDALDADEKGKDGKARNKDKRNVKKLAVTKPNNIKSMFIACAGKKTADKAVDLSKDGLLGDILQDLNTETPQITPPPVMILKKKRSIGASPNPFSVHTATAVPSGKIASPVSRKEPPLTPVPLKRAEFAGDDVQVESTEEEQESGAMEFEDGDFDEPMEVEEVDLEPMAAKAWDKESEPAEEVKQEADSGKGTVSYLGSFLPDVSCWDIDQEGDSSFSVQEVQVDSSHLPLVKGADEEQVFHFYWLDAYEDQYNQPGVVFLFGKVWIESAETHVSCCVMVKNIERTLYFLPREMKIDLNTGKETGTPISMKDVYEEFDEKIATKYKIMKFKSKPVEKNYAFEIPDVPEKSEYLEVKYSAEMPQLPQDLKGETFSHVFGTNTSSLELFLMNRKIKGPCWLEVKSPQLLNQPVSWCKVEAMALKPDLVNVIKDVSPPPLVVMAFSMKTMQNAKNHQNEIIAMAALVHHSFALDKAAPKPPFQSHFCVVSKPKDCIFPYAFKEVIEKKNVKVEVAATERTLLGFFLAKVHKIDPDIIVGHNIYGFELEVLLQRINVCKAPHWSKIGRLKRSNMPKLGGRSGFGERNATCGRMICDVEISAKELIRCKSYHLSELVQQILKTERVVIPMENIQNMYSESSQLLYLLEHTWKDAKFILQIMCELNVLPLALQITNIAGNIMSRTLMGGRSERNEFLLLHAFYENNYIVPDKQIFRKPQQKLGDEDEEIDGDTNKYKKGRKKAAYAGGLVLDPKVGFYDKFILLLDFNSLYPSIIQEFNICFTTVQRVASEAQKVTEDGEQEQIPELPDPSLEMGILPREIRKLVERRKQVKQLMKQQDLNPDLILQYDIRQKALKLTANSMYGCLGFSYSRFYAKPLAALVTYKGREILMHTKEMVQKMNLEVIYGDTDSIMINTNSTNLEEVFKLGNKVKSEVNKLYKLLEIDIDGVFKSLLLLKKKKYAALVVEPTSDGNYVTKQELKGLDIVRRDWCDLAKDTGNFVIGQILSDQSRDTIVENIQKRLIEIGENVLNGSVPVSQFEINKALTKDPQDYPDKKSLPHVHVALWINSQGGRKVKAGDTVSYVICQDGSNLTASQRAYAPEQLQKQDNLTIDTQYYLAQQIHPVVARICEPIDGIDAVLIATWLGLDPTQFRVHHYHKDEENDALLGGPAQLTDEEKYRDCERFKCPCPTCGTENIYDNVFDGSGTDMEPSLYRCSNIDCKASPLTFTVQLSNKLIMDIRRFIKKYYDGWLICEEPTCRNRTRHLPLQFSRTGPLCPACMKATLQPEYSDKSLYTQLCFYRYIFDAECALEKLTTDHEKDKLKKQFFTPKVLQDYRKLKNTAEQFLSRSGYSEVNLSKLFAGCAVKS
Procedure, shortened: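 Human DNA polymerase α (20 μg/ml) or γ (50 μg/ml) in 50 mM Tris pH 7.5, 50 mM NaCl, activated calf thymus DNA, 20 μM each dNTP, [α-32P]dCTP, 5 mM MgCl2. Nucleotide inhibitor up to 1 mM. 37°C, quenched with EDTA at 30 min. Product measured by DE81 paper binding; IC50 by nonlinear fit.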

Hepatitis C virus [2] = assay: Antiviral activity against Hepatitis C virus H77; format: functional, organism-based, Hepacivirus hominis; conditions: genotype 1a H77
Hepatitis C virus [3] = assay: Selectivity ratio of EC90 for Hepatitis C virus harboring NS5B polymerase S282T mutant gene to EC90 for Hepatitis C virus harboring wild-type NS5B polymerase; format: functional, Hepacivirus hominis
Procedure, shortened: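 Clone A genotype 1b (Con1) replicon cells, wild-type or S282T mutant (selected with 2′-C-methyladenosine). 1,500 cells/well, 4 days with serially diluted compound. HCV RNA by real-time RT-PCR; EC90 from dose–response.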

Row | Compound | IC50 [1] | EC50 (Hepatitis C virus [2]) | EC90 (Hepatitis C virus [2]) | Selectivity ratio (Hepatitis C virus [3])
1 | C[C@@]1(F)[C@H](O)[C@@H](COP(=O)(O)OP(=O)(O)OP(=O)(O)O)O[C@H]1n1ccc(=O)[nH]c1=O [GS-461203] | 550 µM | – | – | –
2 | CC(C)OC(=O)[C@H](C)NP(=O)(OC[C@H]1O[C@@H](n2ccc(=O)[nH]c2=O)[C@](C)(F)[C@@H]1O)Oc1ccccc1 (some centres undefined) | – | 190 nM | 340 nM | 16.4
